According to ChEMBL document CHEMBL1130252, “5-HT1B receptor antagonist properties of novel arylpiperazide derivatives of 1-naphthylpiperazine” (J Med Chem, 1997):

Columns and labels:
[1] = target: T1, 5-hydroxytryptamine receptor 1A (Homo sapiens, UniProt P08908); test: Receptor binding affinity for cloned human 5-hydroxytryptamine 1A receptor in HeLa cells; format: cell-based
T1 sequence (P08908 whole entry): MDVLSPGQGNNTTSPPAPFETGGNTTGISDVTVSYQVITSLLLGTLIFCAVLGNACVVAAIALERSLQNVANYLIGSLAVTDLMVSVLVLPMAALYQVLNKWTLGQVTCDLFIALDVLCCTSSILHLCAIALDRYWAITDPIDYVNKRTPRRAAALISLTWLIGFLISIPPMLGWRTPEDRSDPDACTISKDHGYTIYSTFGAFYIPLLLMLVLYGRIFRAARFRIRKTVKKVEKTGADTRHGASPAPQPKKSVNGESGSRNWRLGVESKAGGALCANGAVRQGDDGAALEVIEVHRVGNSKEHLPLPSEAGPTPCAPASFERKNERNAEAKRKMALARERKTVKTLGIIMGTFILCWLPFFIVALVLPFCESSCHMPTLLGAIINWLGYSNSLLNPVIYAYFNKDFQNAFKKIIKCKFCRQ

[2] = target: T2, 5-hydroxytryptamine receptor 1B (Homo sapiens, UniProt P28222); test: Receptor binding affinity for cloned human 5-hydroxytryptamine 1B receptor in Cos-7 cells; format: cell-based
T2 sequence (P28222 whole entry): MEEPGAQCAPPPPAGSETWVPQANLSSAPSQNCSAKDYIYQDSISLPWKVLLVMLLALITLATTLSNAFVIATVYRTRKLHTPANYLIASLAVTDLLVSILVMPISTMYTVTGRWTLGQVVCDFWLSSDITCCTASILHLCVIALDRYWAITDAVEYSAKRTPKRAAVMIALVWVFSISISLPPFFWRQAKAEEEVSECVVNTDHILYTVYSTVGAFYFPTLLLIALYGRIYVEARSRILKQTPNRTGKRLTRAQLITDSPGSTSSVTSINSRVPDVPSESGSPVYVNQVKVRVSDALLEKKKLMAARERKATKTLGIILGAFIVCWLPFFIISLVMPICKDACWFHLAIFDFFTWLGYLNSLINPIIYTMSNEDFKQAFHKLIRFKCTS

[3] = target: T2, 5-hydroxytryptamine receptor 1B; test: Percentage Maximal inhibition obtained with 1 uM 5-HT against 5-hydroxytryptamine 1B receptor
Outline: (§1)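 Human 5-HT1B receptors expressed in CHO-K1 cells. Agonist response read as inhibition of forskolin-stimulated cAMP formation. EC50 determined, and Emax expressed as a percentage of the maximal inhibition produced by 1 µM 5-HT. Values are the mean of two or three experiments, each run in duplicate, with individual values typically within ±10-20% of the mean.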

[4] = target: 5-hydroxytryptamine receptor 1D (Homo sapiens, UniProt P28221); test: Receptor binding affinity for cloned human 5-hydroxytryptamine 1D receptor in Cos-7 cells; format: cell-based
5-hydroxytryptamine receptor 1D, sequence (P28221 whole entry): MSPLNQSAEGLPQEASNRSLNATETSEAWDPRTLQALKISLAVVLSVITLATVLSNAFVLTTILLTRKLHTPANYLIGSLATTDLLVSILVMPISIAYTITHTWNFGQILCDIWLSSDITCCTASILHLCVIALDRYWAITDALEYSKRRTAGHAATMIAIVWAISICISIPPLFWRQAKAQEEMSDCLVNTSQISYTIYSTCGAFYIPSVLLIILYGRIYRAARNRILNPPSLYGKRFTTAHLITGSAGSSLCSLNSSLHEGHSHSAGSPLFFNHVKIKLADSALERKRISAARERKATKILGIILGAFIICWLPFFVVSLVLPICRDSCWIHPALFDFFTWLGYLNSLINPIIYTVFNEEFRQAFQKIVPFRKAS

[5] = target: T2, 5-hydroxytryptamine receptor 1B; test: Antagonism tested at 1 uM against the agonist-induced inhibitory effect of 10 nM 5-carbamoyltryptamine(5-CT); format: functional
Outline: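 Run in the same forskolin-stimulated cAMP system, with h5-HT1B receptors expressed in CHO-K1 cells. The compound at 1 µM was tested against the inhibition of cAMP formation produced by 10 nM 5-CT. Values are the mean of two or three experiments, each in duplicate.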

[6] = target: T2, 5-hydroxytryptamine receptor 1B; test: Agonist activity at 5-hydroxytryptamine 1B receptor by measuring the inhibition of forskolin-stimulated cAMP formation; format: functional; outline: as §1
[7] = target: T2, 5-hydroxytryptamine receptor 1B; settings: 1 uM

Structure (SMILES) | Ki [1] | Ki [2] | Emax [3] | Ki [4] | Antagonism [5] | EC50 [6] | Antagonism [7]
CN1CCN(c2cccc3ccc(OCC(=O)N4CCN(c5ccccc5C#N)CC4)cc23)CC1 | 12.3 nM | 0.38 nM | 48% | 0.51 nM | 56% | 28 nM | –
CN1CCN(c2cccc3ccc(OCC(=O)N4CCN(c5cccc6c5OCCO6)CC4)cc23)CC1 | 14.1 nM | 0.43 nM | 58% | 0.45 nM | 45% | 25 nM | –
c1ccc2c(N3CCNCC3)cccc2c1 | 9.2 nM | 10.1 nM | < 10% | 6.2 nM | 96% | > 1000 nM | –
COc1cccc(N2CCN(C(=O)COc3ccc4cccc(N5CCN(C)CC5)c4c3)CC2)c1OC | 13.4 nM | 0.44 nM | 69% | 0.62 nM | 47% | 30 nM | –
COc1ccc2ccc(N3CCNCC3)cc2c1 | 2.8 nM | 2 nM | < 10% | 0.7 nM | 95% | > 1000 nM | –
Cc1ccccc1CN1CCN(C(=O)COc2ccc3cccc(N4CCN(C)CC4)c3c2)CC1 | 22.7 nM | 0.2 nM | < 10% | 0.55 nM | 87% | > 1000 nM | –
Cc1cc(C)c(N2CCN(C(=O)COc3ccc4cccc(N5CCN(C)CC5)c4c3)CC2)c(C)c1 | 117 nM | 1.4 nM | 26% | 1.9 nM | 46% | 25 nM | –
CN1CCN(c2cccc3ccc(OCC(=O)N4CCN(c5cccc6ccccc56)CC4)cc23)CC1 | 114 nM | 0.43 nM | < 10% | 0.88 nM | 57% | > 1000 nM | –
Cc1ccccc1N1CCN(C(=O)COc2ccc3cccc(N4CCN(C)CC4)c3c2)CC1 | – | 0.3 nM | < 10% | 0.69 nM | – | > 1000 nM | 80%
